Key:
[1] = biological target: T1, Neuraminidase (Influenza A virus, UniProt B4URF0); experiment: Inhibition of Influenza A virus (A/Aichi/169/2005(H1N1)) neuraminidase after 30 mins by fluorescence analysis
[2] = test system: Influenza A virus; experiment: Antiviral activity against Influenza A virus (A/Puerto Rico/8/1934(H1N1)) infected in mouse infection model at 95 ug/kg, itn administered 4 hrs pre-infection and at 4 hrs and 17 hrs post-infection up to 20 days; type: functional, organism-based
[3] = biological target: T1, Neuraminidase; experiment: Inhibition of Influenza A virus (A/Yamagata/32/1989(H1N1)) neuraminidase after 30 mins by fluorescence analysis
[4] = Inhibition of Influenza B virus (B/Saitama/01/2005(Yamagata)) neuraminidase after 30 mins by fluorescence analysis
Summary of the method: (§1)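 Virus NA source was mixed with compound in 32.5 mM MES-NaOH pH 6.5 with 4 mM CaCl2 and preincubated 10 min at room temperature. Reaction ran 30 min at room temperature with 100 μM (final) 4-MU-NANA. Fluorescence was read at ex 360/em 460 nm, in triplicate. IC50 came from linear regression of residual activity against log concentration, using concentrations giving 10–90% residual activity.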

[5] = biological target: T1, Neuraminidase; experiment: Inhibition of Influenza A virus (A/Yamagata/1/2002(H3N2)) neuraminidase after 30 mins by fluorescence analysis
[6] = biological target: T1, Neuraminidase; experiment: Inhibition of Influenza A virus (A/Yamagata/57/2002(H1N1)) neuraminidase after 30 mins by fluorescence analysis
[7] = Inhibition of Influenza B virus (B/Yamagata/145/2003(Victoria)) neuraminidase after 30 mins by fluorescence analysis; summary of the method: as §1
[8] = biological target: T1, Neuraminidase; experiment: Inhibition of Influenza A virus (A/duck/Alberta/60/1976(H12N5)) neuraminidase after 30 mins by fluorescence analysis
[9] = biological target: T1, Neuraminidase; experiment: Inhibition of Influenza A virus (A/New York/55/2004(H3N2)) neuraminidase after 30 mins by fluorescence analysis
[10] = biological target: T1, Neuraminidase; experiment: Inhibition of Influenza A virus (A/Shiga/1/2002(H1N1)) neuraminidase after 30 mins by fluorescence analysis
[11] = biological target: T1, Neuraminidase; experiment: Inhibition of Influenza A virus (A/New Caledonia/20/1999(H1N1)) neuraminidase after 30 mins by fluorescence analysis
[12] = test system: Influenza A virus; experiment: Antiviral activity against Influenza A virus (A/Puerto Rico/8/1934(H1N1)) infected in mouse infection model at 0.3 umol/kg, itn administered 4 hrs pre-infection and at 4 hrs and 17 hrs post-infection up to 20 days; type: functional, organism-based
Summary of the method: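 BALB/c females, 5–6 weeks old, were anaesthetised and infected intranasally with 1,500 PFU/mouse A/PR/8/34 in PBS with 0.42% BSA. Three intranasal doses of 0.3 μmol/kg in saline (50 μl) were given at 4 h pre-infection and at 4 h and 17 h post-infection. Survival was read daily for 20 days, 10–12 mice per group.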

[13] = biological target: T1, Neuraminidase; experiment: Inhibition of Influenza A virus (A/Hiroshima/52/2005(H3N2)) neuraminidase after 30 mins by fluorescence analysis
[14] = biological target: T1, Neuraminidase; experiment: Inhibition of Influenza A virus (A/turkey/Ontario/6,118/1968(H8N4)) neuraminidase after 30 mins by fluorescence analysis
[15] = Inhibition of Influenza B virus (B/Aichi/186/2005(Yamagata)) neuraminidase after 30 mins by fluorescence analysis; summary of the method: as §1
[16] = biological target: T1, Neuraminidase; experiment: Inhibition of Influenza A virus (A/Saitama/07/2006(H3N2)) neuraminidase after 30 mins by fluorescence analysis
[17] = biological target: T1, Neuraminidase; experiment: Inhibition of Influenza A virus (A/duck/Ukraine/1/1963(H3N8)) neuraminidase after 30 mins by fluorescence analysis
[18] = Inhibition of Influenza B virus (B/Tokushima/1/2005(Yamagata)) neuraminidase after 30 mins by fluorescence analysis; summary of the method: as §1
[19] = Inhibition of Influenza B virus (B/Yamagata/15/2002(Victoria)) neuraminidase after 30 mins by fluorescence analysis; summary of the method: as §1
[20] = biological target: T1, Neuraminidase; experiment: Inhibition of Influenza A virus (A/Okinawa/42/2004(H1N1)) neuraminidase after 30 mins by fluorescence analysis
[21] = Inhibition of Influenza B virus (B/Mie/1/1993(Yamagata)) neuraminidase after 30 mins by fluorescence analysis; summary of the method: as §1
[22] = biological target: T1, Neuraminidase; experiment: Inhibition of Influenza A virus (A/R(duck/Mongolia/54/01-duck/Mongolia/47/01)([…])) neuraminidase after 30 mins by fluorescence analysis
[23] = Inhibition of Influenza B virus (B/Yamagata/1/2005(Yamagata)) neuraminidase after 30 mins by fluorescence analysis; summary of the method: as §1
[24] = biological target: T1, Neuraminidase; experiment: Inhibition of Influenza A virus (A/Aichi/2/1968(H3N2)) neuraminidase after 30 mins by fluorescence analysis
[25] = Inhibition of Influenza B virus (B/Shanghai/361/2002(Yamagata)) neuraminidase after 30 mins by fluorescence analysis; summary of the method: as §1
[26] = Inhibition of Influenza B virus (B/Shiga/31/2002(Yamagata)) neuraminidase after 30 mins by fluorescence analysis; summary of the method: as §1
[27] = Inhibition of Influenza B virus (B/Brisbane/32/2002(Victoria) neuraminidase after 30 mins by fluorescence analysis; summary of the method: as §1
[28] = biological target: T1, Neuraminidase; experiment: Inhibition of Influenza A virus (A/duck/Hokkaido/84/2002(H5N3)) neuraminidase after 30 mins by fluorescence analysis
[29] = Inhibition of Influenza B virus (B/Yamagata/87/2004(Yamagata)) neuraminidase after 30 mins by fluorescence analysis; summary of the method: as §1
[30] = biological target: T1, Neuraminidase; experiment: Inhibition of Influenza A virus (A/Yamagata/3/2002(H1N1)) neuraminidase after 30 mins by fluorescence analysis
[31] = biological target: T1, Neuraminidase; experiment: Inhibition of Influenza A virus (A/Kitakyushu/159/1993(H3N2)) neuraminidase after 30 mins by fluorescence analysis
[32] = biological target: T1, Neuraminidase; experiment: Inhibition of Influenza A virus (A/California/07/2004(H3N2)) neuraminidase after 30 mins by fluorescence analysis
[33] = biological target: T1, Neuraminidase; experiment: Inhibition of Influenza A virus (A/Saitama/78/2003(H1N1)) neuraminidase after 30 mins by fluorescence analysis
[34] = biological target: T1, Neuraminidase; experiment: Inhibition of Influenza A virus (A/duck/Memphis/546/1974(H11N9)) neuraminidase after 30 mins by fluorescence analysis
[35] = Inhibition of Influenza B virus (B/Saitama/01/2006(Victoria)) neuraminidase after 30 mins by fluorescence analysis; summary of the method: as §1
[36] = Inhibition of Influenza B virus (B/Shizuoka/58/2004(Yamagata)) neuraminidase after 30 mins by fluorescence analysis; summary of the method: as §1
[37] = Inhibition of Influenza B virus (B/Sapporo/29/2005(Yamagata)) neuraminidase after 30 mins by fluorescence analysis; summary of the method: as §1
[38] = Inhibition of Influenza B virus (B/Yamagata/398/2003(Victoria)) neuraminidase after 30 mins by fluorescence analysis; summary of the method: as §1
[39] = biological target: T1, Neuraminidase; experiment: Inhibition of Influenza A virus (A/Osaka/56/2004(H3N2)) neuraminidase after 30 mins by fluorescence analysis
[40] = Inhibition of Influenza B virus (B/Akita/9/2003(Victoria)) neuraminidase after 30 mins by fluorescence analysis; summary of the method: as §1
[41] = biological target: T1, Neuraminidase; experiment: Inhibition of Influenza A virus (A/Yamagata/2/2002(H3N2)) neuraminidase after 30 mins by fluorescence analysis
[42] = Inhibition of Influenza B virus (B/Yamagata/85/2004(Yamagata)) neuraminidase after 30 mins by fluorescence analysis; summary of the method: as §1

T1 sequence (B4URF0 whole entry): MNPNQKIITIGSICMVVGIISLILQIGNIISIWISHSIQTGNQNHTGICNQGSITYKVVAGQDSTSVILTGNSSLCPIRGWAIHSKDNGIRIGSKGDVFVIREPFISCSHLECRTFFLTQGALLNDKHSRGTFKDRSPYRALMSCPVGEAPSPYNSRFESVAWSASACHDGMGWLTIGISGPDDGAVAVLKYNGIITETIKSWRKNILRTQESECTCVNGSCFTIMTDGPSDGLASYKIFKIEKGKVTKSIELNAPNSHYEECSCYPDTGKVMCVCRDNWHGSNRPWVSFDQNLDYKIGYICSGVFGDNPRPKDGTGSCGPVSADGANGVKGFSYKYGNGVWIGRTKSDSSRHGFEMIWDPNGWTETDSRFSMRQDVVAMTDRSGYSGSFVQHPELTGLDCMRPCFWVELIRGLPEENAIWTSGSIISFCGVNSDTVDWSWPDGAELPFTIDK

## CCCCCCCC(=O)OC[C@@H](O)[C@@H](OC)[C@@H]1OC(C(=O)O)=C[C@H](NC(=N)N)[C@H]1NC(C)=O [LANINAMIVIR OCTANOATE]
[1]
  IC50: 664 nM
[2]
  Activity: Non-toxic
[3]
  IC50: 882 nM
[4]
  IC50: 3610 nM
[5]
  IC50: 56.6 nM
[6]
  IC50: 1170 nM
[7]
  IC50: 15900 nM
[8]
  IC50: 1140 nM
[9]
  IC50: 136 nM
[10]
  IC50: 733 nM
[11]
  IC50: 666 nM
[12]
  Activity: Non-toxic
[13]
  IC50: 69.1 nM
[14]
  IC50: 420 nM
[15]
  IC50: 3550 nM
[16]
  IC50: 63.3 nM
[17]
  IC50: 1050 nM
[18]
  IC50: 3710 nM
[19]
  IC50: 6980 nM
[20]
  IC50: 631 nM
[21]
  IC50: 6850 nM
[22]
  IC50: 276 nM
[23]
  IC50: 3630 nM
[24]
  IC50: 164 nM
[25]
  IC50: 6660 nM
[26]
  IC50: 10500 nM
[27]
  IC50: 9890 nM
[28]
  IC50: 456 nM
[29]
  IC50: 7790 nM
[30]
  IC50: 709 nM
[31]
  IC50: 221 nM
[32]
  IC50: 135 nM
[33]
  IC50: 940 nM
[34]
  IC50: 356 nM
[35]
  IC50: 45500 nM
[36]
  IC50: 7530 nM
[37]
  IC50: 3600 nM
[38]
  IC50: 12400 nM
[39]
  IC50: 129 nM
[40]
  IC50: 13800 nM
[41]
  IC50: 46.6 nM
[42]
  IC50: 7190 nM
